From ChEMBL document CHEMBL4145507, “Design, synthesis and biological evaluation of novel indole-benzimidazole hybrids targeting estrogen receptor alpha (ER-α)” (Eur J Med Chem, 2018)
Calls of active or inactive are those of the source. No cut-off for these calls is given here.

What was measured:
[1] = Drug uptake in human T47D cell cytosol at 5 uM after 24 hrs by confocal laser scanning microscopic method; assay type: ADME, subcellular
T47D [2] = experiment: Downregulation of ERalpha mRNA levels in human T47D cells at 5 uM after 48 hrs by semi-quantitative RT-PCR analysis; assay type: functional, cell-based
How it was run: (§1)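 T47D cells exposed 48 h; total RNA extracted with TRIzol, checked by NanoDrop and denaturing agarose gel, then reverse transcribed. ERα transcript amplified, run on agarose gel and quantified by densitometry, normalized to GAPDH; representative of three experiments.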

Estrogen receptor = biological target: T1, Estrogen receptor (Homo sapiens, UniProt P03372); experiment: Displacement of fluoromone TM from recombinant human ERalpha after 2 hrs by fluorescence polarization analysis
T1 sequence (P03372 whole entry): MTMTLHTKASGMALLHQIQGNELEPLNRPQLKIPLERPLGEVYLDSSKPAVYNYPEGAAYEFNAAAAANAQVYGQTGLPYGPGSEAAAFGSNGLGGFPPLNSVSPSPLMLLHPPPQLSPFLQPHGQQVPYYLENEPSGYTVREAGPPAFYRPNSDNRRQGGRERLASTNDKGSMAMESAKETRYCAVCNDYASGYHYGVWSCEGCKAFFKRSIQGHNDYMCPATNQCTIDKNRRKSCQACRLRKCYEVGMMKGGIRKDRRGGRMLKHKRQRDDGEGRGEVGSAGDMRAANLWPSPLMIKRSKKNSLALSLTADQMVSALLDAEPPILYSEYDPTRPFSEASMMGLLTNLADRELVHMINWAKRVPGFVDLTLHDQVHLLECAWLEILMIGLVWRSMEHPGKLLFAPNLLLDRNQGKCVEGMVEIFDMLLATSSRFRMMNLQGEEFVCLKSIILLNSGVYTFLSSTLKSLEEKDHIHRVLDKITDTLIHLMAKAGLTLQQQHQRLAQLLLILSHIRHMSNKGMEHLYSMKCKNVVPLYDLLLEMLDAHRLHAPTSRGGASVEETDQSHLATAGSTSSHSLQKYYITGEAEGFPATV
How it was run: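 Fluorescence polarization kit: serially DMSO-diluted compound mixed with recombinant human ERα/Fluormone ES2 complex, at least 2 h at room temperature in the dark. Controls were oestradiol for minimum polarization and free tracer. Percent inhibition normalized; IC50 from non-linear regression as the concentration displacing half of the bound ligand.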

T47D [3] = experiment: Antiproliferative activity against human T47D cells after 48 hrs by MTT assay
PBMC = experiment: Cytotoxicity against human PBMC at 100 uM after 48 hrs by MTT assay; assay type: cell-based
How it was run: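 PBMCs isolated from fresh blood of a healthy donor, held in RPMI-1640 with 10% FBS and antibiotic at 37 °C, 5% CO2. About 10^4 cells seeded per well, then MTT read-out as for the T47D assay (0.5 mg/ml MTT, 4 h, acidified DMSO, 570/620 nm).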

[4] = Drug uptake in human T47D cell nucleus at 5 uM after 24 hrs by confocal laser scanning microscopic method; assay type: ADME, subcellular
T47D [5] = experiment: Downregulation of ERalpha protein levels in human T47D cells at 5 uM after 48 hrs by Western blot analysis; assay type: functional
How it was run: (§2)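 T47D cells exposed 48 h, lysed in modified RIPA (50 mM Tris-HCl pH 7.4, 150 mM NaCl, 1 mM EDTA, 1% NP-40, protease inhibitors), protein by Bradford. 50 µg protein run on 10% SDS-PAGE, transferred to nitrocellulose, blocked with 5% milk, probed overnight at 4 °C with rabbit anti-ERα (HC-20), HRP secondary, ECL detection. Normalized to β-actin; three experiments.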

[6] = Drug uptake in human T47D cell plasma membrane at 5 uM after 24 hrs by confocal laser scanning microscopic method; assay type: ADME, cell membranes
T47D [7] = experiment: Downregulation of ERalpha mRNA levels in human T47D cells at 15 uM after 48 hrs by semi-quantitative RT-PCR analysis; assay type: functional, cell-based; how it was run: as §1
[8] = Drug uptake in human T47D cell cytosol at 15 uM after 24 hrs by confocal laser scanning microscopic method; assay type: ADME, subcellular
[9] = Drug uptake in human T47D cell plasma membrane at 15 uM after 24 hrs by confocal laser scanning microscopic method; assay type: ADME, cell membranes
T47D [10] = experiment: Downregulation of ERalpha protein levels in human T47D cells at 15 uM after 48 hrs by Western blot analysis; assay type: functional; how it was run: as §2
[11] = Drug uptake in human T47D cell nucleus at 15 uM after 24 hrs by confocal laser scanning microscopic method; assay type: ADME, subcellular

| Compound | IC50 (Estrogen receptor) | IC50 (T47D [3]) | Activity (PBMC) | also measured |
| --- | --- | --- | --- | --- |
| Brc1ccc2[nH]c(-c3cc4ccccc4[nH]3)nc2c1 | 0.0804 µM | 4.99 µM | Non-Toxic | Drug uptake [1]: Active; Activity (T47D [2]): Active; Drug uptake [4]: Not Active; Activity (T47D [5]): 27.5%; Drug uptake [6]: Active |
| Brc1cnc2[nH]c(-c3cc4ccccc4[nH]3)nc2c1 | – | 21 µM | Non-Toxic | – |
| c1ccc2[nH]c(-c3nc4cccnc4[nH]3)cc2c1 | – | – | Non-Toxic | – |
| Brc1cnc2[nH]c(-c3cc4ccccc4n3Cc3ccccc3)nc2c1 | 0.3 µM | – | Non-Toxic | – |
| BrC1=CN2NC(c3cc4ccccc4[nH]3)=NC2N=C1 (configuration not stated) | – | 24.4 µM | Non-Toxic | – |
| Clc1cc2nc(-c3cc4ccccc4[nH]3)[nH]c2cc1Cl | – | 21.2 µM | Non-Toxic | – |
| c1ccc(Cn2c(-c3nc4ccccc4[nH]3)cc3ccccc32)cc1 | 0.259 µM | 21.4 µM | Non-Toxic | – |
| O=C(c1ccccc1)c1ccc2[nH]c(-c3cc4ccccc4[nH]3)nc2c1 | 0.0469 µM | – | Non-Toxic | – |
| Cc1c(-c2ccc(O)cc2)n(Cc2ccc(OCCN3CCCCCC3)cc2)c2ccc(O)cc12 | – | – | – | Activity (T47D [7]): Active |
| O=C(c1ccccc1)c1ccc2[nH]c(-c3cc4ccccc4n3Cc3ccccc3)nc2c1 | – | – | Non-Toxic | – |
| c1ccc(Cn2c(-c3nc4cc5ccccc5cc4[nH]3)cc3ccccc32)cc1 | – | 13.4 µM | Non-Toxic | – |
| Cc1cc(C)c2nc(-c3cc4ccccc4[nH]3)[nH]c2c1 | – | 24.8 µM | Non-Toxic | – |
| Brc1ccc2[nH]c(-c3cc4ccccc4n3Cc3ccccc3)nc2c1 | 0.0736 µM | 15.5 µM | Non-Toxic | Activity (T47D [7]): Active; Drug uptake [8]: Active; Drug uptake [9]: Active; Activity (T47D [10]): 57.42%; Drug uptake [11]: Not Active |
| c1ccc2[nH]c(C3=Nc4cccc5cccc(c45)N3)cc2c1 | 0.202 µM | 20.5 µM | Non-Toxic | – |
| Cc1cc(C)c2nc(-c3cc4ccccc4n3Cc3ccccc3)[nH]c2c1 | 0.0331 µM | 21.8 µM | Non-Toxic | – |
| c1ccc2[nH]c(-c3nc4ccccc4[nH]3)cc2c1 | – | 6.2 µM | Non-Toxic | – |
| BrC1=CN2NC(c3cc4ccccc4n3Cc3ccccc3)=NC2N=C1 (configuration not stated) | 0.539 µM | – | Non-Toxic | – |
| Cc1cccc2[nH]c(-c3cc4ccccc4n3Cc3ccccc3)nc12 | 0.387 µM | – | Non-Toxic | – |
| c1ccc(Cn2c(-c3nc4cccnc4[nH]3)cc3ccccc32)cc1 | – | – | Non-Toxic | – |
| c1ccc2cc3[nH]c(-c4cc5ccccc5[nH]4)nc3cc2c1 | – | 23.4 µM | Non-Toxic | – |
| Cc1cccc2[nH]c(-c3cc4ccccc4[nH]3)nc12 | 0.192 µM | 8.9 µM | Non-Toxic | – |
| Clc1cc2nc(-c3cc4ccccc4n3Cc3ccccc3)[nH]c2cc1Cl | 0.0767 µM | 22.5 µM | Non-Toxic | – |
